# Assay outcomes as filed in PubChem BioAssay.
# Tn6 DDE FP: DD(E)-Tn6 binding inhibition, primary FP screen. Fibrin DD(E) TRITC-Tn6 fluorescence polarization displacement. inhibition, % at 8.3 µM. actives 0.21% (n = 370,000). AID 720509;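 active = inhibition above a per-campaign cutoff: mean of compounds within control limits plus 3 SD, cut at about 15% in these data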
# PLCb3 inh: inhibitors of human phospholipase C beta3; Purified PLC-beta3, fluorogenic substrate, fluorescence; inhibition, % at 12.2 µM; actives 0.18% (n = 370,000); in the data active = inhibition above about 11%
# Target sequence (Q01970 whole entry, looked up): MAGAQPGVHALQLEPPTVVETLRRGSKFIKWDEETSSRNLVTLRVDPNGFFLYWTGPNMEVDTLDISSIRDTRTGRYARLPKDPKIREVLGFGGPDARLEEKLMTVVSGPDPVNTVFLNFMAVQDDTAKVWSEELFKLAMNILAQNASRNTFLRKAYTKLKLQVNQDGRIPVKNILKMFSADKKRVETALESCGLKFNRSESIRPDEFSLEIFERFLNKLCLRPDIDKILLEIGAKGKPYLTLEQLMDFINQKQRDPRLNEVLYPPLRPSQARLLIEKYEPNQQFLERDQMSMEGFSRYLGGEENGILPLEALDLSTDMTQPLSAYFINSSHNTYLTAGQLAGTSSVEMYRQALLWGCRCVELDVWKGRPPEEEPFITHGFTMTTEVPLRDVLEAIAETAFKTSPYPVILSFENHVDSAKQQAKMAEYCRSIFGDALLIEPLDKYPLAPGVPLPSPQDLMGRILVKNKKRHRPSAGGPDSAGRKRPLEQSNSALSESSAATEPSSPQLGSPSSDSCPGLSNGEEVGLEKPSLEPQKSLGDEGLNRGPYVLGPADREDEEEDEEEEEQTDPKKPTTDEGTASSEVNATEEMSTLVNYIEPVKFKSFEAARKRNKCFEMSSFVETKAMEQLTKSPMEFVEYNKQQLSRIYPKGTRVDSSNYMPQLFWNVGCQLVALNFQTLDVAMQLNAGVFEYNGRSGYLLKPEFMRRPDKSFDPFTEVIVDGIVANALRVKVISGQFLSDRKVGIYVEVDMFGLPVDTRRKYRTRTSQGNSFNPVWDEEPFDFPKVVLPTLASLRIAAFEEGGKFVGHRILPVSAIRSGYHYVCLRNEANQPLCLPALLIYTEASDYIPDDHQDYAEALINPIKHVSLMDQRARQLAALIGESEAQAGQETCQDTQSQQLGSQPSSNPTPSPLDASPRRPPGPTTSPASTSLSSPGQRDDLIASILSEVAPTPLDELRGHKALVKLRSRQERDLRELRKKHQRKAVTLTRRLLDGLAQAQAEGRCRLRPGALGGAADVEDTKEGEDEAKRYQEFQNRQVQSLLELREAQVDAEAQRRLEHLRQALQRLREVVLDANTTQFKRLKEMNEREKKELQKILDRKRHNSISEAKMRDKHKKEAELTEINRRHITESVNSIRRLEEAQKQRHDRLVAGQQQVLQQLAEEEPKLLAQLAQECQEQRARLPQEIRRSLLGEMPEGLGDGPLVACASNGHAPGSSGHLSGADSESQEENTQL
# DNA FID counter: displaces DNA intercalator in HCV helicase counter-screen; DNA fluorescent intercalator displacement, fluorescence; inhibition, % at 7.9 µM; actives 0.17% (n = 290,000); AID 1845; in the data active = inhibition above about 37%;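 also: higher means more ethidium bromide displaced from hairpin DNA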
# Tn7 DDE FP: DD(E)-Tn7 binding inhibition, primary FP screen; P02675; FP displacement of FITC-Tn7 peptide from fibrin DD(E); 0% = median of compound wells per plate; inhibition, % at 8.3 µM; actives 0.13% (n = 370,000); AID 720508;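 active = inhibition above the mean of compounds falling within the control limits plus 3 SD of them, cut at about 14% in these data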
#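 Measure: % inhibition scaled between sample-field median and high-control FP; Test system: human fibrin DD(E); Quantity: 2 µM final DD(E) protein; Doses: one dose, 8.3 µM nominal; Schedule: compound with protein 10 min, then 3 h after probe, room temperature; Detection: fluorescence polarization; Medium: Tris buffer with calcium and detergent, pH 7.8.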
# PLC-gamma1 inh: inhibitors of human phospholipase C gamma1 | P19174 | purified PLC-gamma1, fluorogenic substrate, fluorescence | inhibition, % at 12.2 µM | actives 0.84% (n = 370,000)
# PLCg1 ctr: inhibits human PLC-gamma1 in PLC-beta3 counter-screen; shares compounds with PLC-gamma1 inh; purified PLC-gamma1, fluorogenic substrate, fluorescence; inhibition, % at 12.3 µM; actives 3.1% (n = 3,300); AID 743258
# PLCb3 confirm: human PLC-beta3 inhibition, confirmation; shares compounds with PLC-gamma1 inh; actives 1% (n = 3,300); purified PLC-beta3, fluorogenic substrate fluorescence; inhibition, % at 12.3 µM; in the data active = inhibition above about 11%
# Numbers stand for hits; i = inactive; nt = no result shown. An excerpt weighted towards active compounds, which were near 1.4% of everything screened. Rule as the data show it, unless noted: active = inhibition above about 9.5%; inactive = the rest.
SMILES,Tn6 DDE FP,PLCb3 inh,DNA FID counter,Tn7 DDE FP,PLC-gamma1 inh,PLCg1 ctr,PLCb3 confirm
Cc1ccc(C)c(N(C(=O)Cn2nnc(-c3cccs3)n2)C(C(=O)NC2CCCC2)c2ccncc2)c1 (configuration not stated),i,i,i,i,i,nt,nt
C=C1CC2(CC(c3ccccc3)OC(c3ccccc3)C2)OC1=O (configuration not stated),i,i,nt,i,13,i,i
Cc1ccccc1NC(=S)c1nc2ccccc2[nH]1,i,i,i,i,10,i,i
COC(=O)c1c(NC(=O)c2ccccc2)sc2c1CC(C)(C)NC2(C)C,i,i,i,i,i,nt,nt
CNC(=O)c1ccccc1NC(=O)c1c(O)c2c([nH]c1=O)CCCC2,i,i,i,i,i,nt,nt
CC(=O)Nc1ccc(-c2ccnc3c2CC(C)(C(=O)NCCc2ccccc2)O3)cc1 (configuration not stated),i,i,nt,i,14,i,i
O=C(OCc1nnc(-c2ccc(Cl)cc2)o1)c1ccncc1,i,i,i,i,i,nt,nt
COc1ccc(OC)c(S(=O)(=O)Nc2ccc3c(c2)n(C)c(=O)n3C)c1,i,i,i,i,i,nt,nt
Nc1ccc(C(=O)O)cc1[N+](=O)[O-],i,i,i,i,i,nt,nt
O=C(COC(=O)C1=COCCO1)Nc1ccccc1Oc1ccccc1,i,10.8,i,i,i,i,i
O=C1CC(N2CCN(c3ccccc3)CC2)C(=O)N1Cc1ccc(Cl)cc1 (configuration not stated),i,i,i,i,10.2,i,i
CCOc1ccccc1N1CCN(C(=O)Cc2ccc(S(=O)(=O)N3CCOCC3)s2)CC1,i,i,nt,i,i,nt,nt
CCc1c(C)nc2ncnn2c1NCc1cccs1,i,i,i,i,i,nt,nt
COCCNC(=O)/C(C#N)=C/c1cc(Br)c(O)c(OC)c1,i,i,i,i,i,nt,nt
Cc1ccc(C2=NN(C(=O)CCl)C(c3cccs3)C2)o1 (configuration not stated),i,i,i,i,i,nt,nt
COC(=O)c1nnn(CC(=O)Nc2cccc(Cl)c2)c1C(=O)OC,i,i,i,i,i,nt,nt
O=C(Nc1ncc2c(n1)CC(c1cccc(Cl)c1)CC2=O)c1ccco1 (configuration not stated),i,i,i,i,19,i,i
CCOc1ccc(NC(=O)CC2SC(=O)N(c3ccccc3)C2=O)cc1 (configuration not stated),i,i,i,i,9.9,i,i
CC(C)NC(=O)Nc1n[nH]c(Nc2ccc(Cl)cc2)n1,i,i,i,i,i,nt,nt
CC(C)[C@H]1CN=C2N(CCNC(=O)CCC3CCCCC3)[C@H](Cc3ccc(O)cc3)CN21,i,i,i,i,17.7,i,i
CCOC(=O)N1CCN(C(=O)c2ccc(Cn3c(=S)[nH]c4cc(C(=O)OC)ccc4c3=O)cc2)CC1,i,i,i,i,i,nt,nt
Cc1ncc(C(O)c2ccc(N(C)C)cc2)n1Cc1ccccc1 (configuration not stated),i,i,nt,i,i,nt,nt
COC(=O)[C@]12C[C@H](CC(=O)N3CCN(C(=O)c4ccco4)CC3)C(=O)N(Cc3ccc(Cl)cc3Cl)C1=C[C@H](COCc1ccccc1)O[C@@H]2C,i,i,nt,i,13,i,i
NS(=O)(=O)c1ccc(NC(=S)NC(=O)C2CCCCC2)cc1,i,i,i,i,11,i,i
COc1ccc(C(=O)NCC(C)(C)N2CCOCC2)cc1S(=O)(=O)NCc1ccc(Cl)cc1,i,i,nt,i,12,i,i
SMILES,Tn6 DDE FP,PLCb3 inh,DNA FID counter,Tn7 DDE FP,PLC-gamma1 inh,PLCg1 ctr,PLCb3 confirm
CCOc1cc(CO)cc(Br)c1OCC(=O)Nc1ccccc1C,i,i,i,i,i,nt,nt
C/C(=N\NC(=O)c1ccccc1)c1ccc(N2CCCCC2)cc1,i,i,i,i,i,nt,nt
CC1CCN(C2(O)C(=O)Nc3ccc([N+](=O)[O-])cc32)CC1 (configuration not stated),i,13.5,i,i,10.4,i,i
Cc1ccc(N2C(=O)CC3(CCCC3)CC2=O)cc1,i,10.9,i,i,i,i,i
O=C(CSc1n[nH]c(=O)n1-c1ccccc1)Nc1ccccc1,i,i,i,i,15.4,i,i
c1ccc(CN2CCN(C(c3ccccc3)c3ccccc3)CC2)cc1,i,i,i,i,10.7,i,i
CCC(Oc1ccccc1)C(=O)Nc1cc(C)on1 (configuration not stated),i,i,i,i,i,nt,nt
Fc1ccccc1/C=N/Nc1ccc(Cl)nn1,i,i,i,i,i,nt,nt
CCC(Sc1nc(-c2cccc(OC)c2)c(C#N)c(=O)[nH]1)C(=O)Nc1nnc(C(C)C)s1 (configuration not stated),i,i,i,i,i,nt,nt
O=C(NC1CCCC1)c1cnn2c(C(F)(F)F)cc(-c3ccco3)nc12,i,i,i,i,i,nt,nt
CCCOc1cccc(/C=N/NC(=O)c2csc(C)c2C)c1,i,i,i,i,11,i,i
COc1ccc(C)cc1NC(=O)CN1C(=O)C(=O)N(C2CCCC2)C1=O,i,i,nt,i,i,nt,nt
Cc1ccc(Oc2ccc(/C=N/O)cn2)cc1,i,i,i,i,14,i,i
COc1ccc(NC(=O)c2ccc3c(c2)OCO3)cc1,i,i,i,i,i,nt,nt
O=C(Cc1ccccc1)NNc1c2ccccc2nc2ccccc12,i,i,i,i,i,nt,nt
Cc1cccc(N2CN(Cc3ccco3)CNC2=S)c1C,i,i,i,i,i,nt,nt
CCOc1cc(CNCc2ccccc2)ccc1OCc1ccc(Cl)cc1,i,i,46,i,17,i,i
COc1ccc(Cl)cc1NC(=O)c1cccc([N+](=O)[O-])c1O,i,i,nt,i,10.0,i,i
Cc1ccc(NC(=O)CN(C)C(=O)c2ccc(S(=O)(=O)N(C)c3ccccc3)cc2)cc1,i,i,i,i,10.7,i,i
O=c1[nH]ncc(N/N=C\c2ccncc2)c1Cl,i,10.6,i,i,i,i,i
COc1cccc(C(=O)N/N=C/c2ccc(OC3CSC3)cc2)c1,i,i,i,i,10,i,i
COc1ccccc1/C=C1/C(=O)N(c2ccccc2)N=C1C,i,i,i,i,28.0,i,i
Cc1sc(NC(=O)CCS(=O)(=O)c2ccccc2)c(C#N)c1C,i,i,nt,i,i,nt,nt
CN(C(=O)CS(=O)(=O)Cc1ccccc1Cl)c1ccccc1,i,i,i,i,i,nt,nt
O=C(Oc1ccc([N+](=O)[O-])cc1)C1CC(=O)N(c2ccc3c(c2)OCCO3)C1 (configuration not stated),i,i,nt,i,13.4,i,i
SMILES,Tn6 DDE FP,PLCb3 inh,DNA FID counter,Tn7 DDE FP,PLC-gamma1 inh,PLCg1 ctr,PLCb3 confirm
O=C(Nc1nc(C2C3CC4CC(C3)CC2C4)cs1)c1cc2cc([N+](=O)[O-])ccc2oc1=O (configuration not stated),i,i,i,i,14.0,i,i
Cc1ccc(C(=O)OCc2c(C)noc2C)cc1NC(=O)c1ccco1,i,i,i,i,11,i,i
Nc1nnc(COc2ccccc2)s1,i,i,i,i,11,i,i
O=C(NCc1ccco1)c1ccc(F)c(S(=O)(=O)N2CCCCC2)c1,i,i,i,i,i,nt,nt
Cc1noc(C)c1COc1ccccc1C(=O)NNC(=O)c1ccccc1,i,i,nt,i,11,i,i
COc1ccc(NS(=O)(=O)c2cn(C)nc2C)cc1,i,i,i,i,11.5,i,i
